Reference: PMC13080778 (The Journal of general physiology, 2026)
Where “and” joins values, the source holds several entries; their conditions need not be identical. Identical values can stand only once. Counter-ions that a name gives are not always drawn. Marks after values point to notes of the source that are not given here. Blank lines part the entries; values can stand above or below the molecule they belong to.

Columns and labels:
CaV3.2 = CaV3.2 (Homo sapiens, UniProt O95180); assay: Whole-cell patch-clamp of Ca2+ currents; format: cell-based
Outline: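 HEK293T cells co-transfected (Fugene 6) with CaV3.2 plus β2x13, α2δ-4 and eGFP; whole-cell recordings at room temperature 36–72 h later, 4–8 MΩ pipettes, 50–70% series-resistance compensation, P/−4 leak subtraction. Compound perfused in external solution (vehicle ≤1% DMSO); 0.1 Hz currents, steady-state % inhibition vs vehicle fitted by inhibitor–response regression (0–100 constrained). Boltzmann fits of I–V give Gmax, Vh, k, Vrev.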

CaV1.2 [1] = target: CaV1.2 (Oryctolagus cuniculus, UniProt P15381); assay: Whole-cell patch-clamp of ICa in HEK293T cells transfected with CaV1.2; format: cell-based, rabbit; conditions: CaV1.2 WT
CaV1.4 T1007Y = CaV1.4 T1007Y (Homo sapiens, UniProt O60840, T1007Y); assay: Whole-cell patch-clamp of ICa in HEK293T cells, CaV1.4 T1007Y mutant; format: cell-based
Chain of CaV1.4 T1007Y (O60840 whole entry T1007Y): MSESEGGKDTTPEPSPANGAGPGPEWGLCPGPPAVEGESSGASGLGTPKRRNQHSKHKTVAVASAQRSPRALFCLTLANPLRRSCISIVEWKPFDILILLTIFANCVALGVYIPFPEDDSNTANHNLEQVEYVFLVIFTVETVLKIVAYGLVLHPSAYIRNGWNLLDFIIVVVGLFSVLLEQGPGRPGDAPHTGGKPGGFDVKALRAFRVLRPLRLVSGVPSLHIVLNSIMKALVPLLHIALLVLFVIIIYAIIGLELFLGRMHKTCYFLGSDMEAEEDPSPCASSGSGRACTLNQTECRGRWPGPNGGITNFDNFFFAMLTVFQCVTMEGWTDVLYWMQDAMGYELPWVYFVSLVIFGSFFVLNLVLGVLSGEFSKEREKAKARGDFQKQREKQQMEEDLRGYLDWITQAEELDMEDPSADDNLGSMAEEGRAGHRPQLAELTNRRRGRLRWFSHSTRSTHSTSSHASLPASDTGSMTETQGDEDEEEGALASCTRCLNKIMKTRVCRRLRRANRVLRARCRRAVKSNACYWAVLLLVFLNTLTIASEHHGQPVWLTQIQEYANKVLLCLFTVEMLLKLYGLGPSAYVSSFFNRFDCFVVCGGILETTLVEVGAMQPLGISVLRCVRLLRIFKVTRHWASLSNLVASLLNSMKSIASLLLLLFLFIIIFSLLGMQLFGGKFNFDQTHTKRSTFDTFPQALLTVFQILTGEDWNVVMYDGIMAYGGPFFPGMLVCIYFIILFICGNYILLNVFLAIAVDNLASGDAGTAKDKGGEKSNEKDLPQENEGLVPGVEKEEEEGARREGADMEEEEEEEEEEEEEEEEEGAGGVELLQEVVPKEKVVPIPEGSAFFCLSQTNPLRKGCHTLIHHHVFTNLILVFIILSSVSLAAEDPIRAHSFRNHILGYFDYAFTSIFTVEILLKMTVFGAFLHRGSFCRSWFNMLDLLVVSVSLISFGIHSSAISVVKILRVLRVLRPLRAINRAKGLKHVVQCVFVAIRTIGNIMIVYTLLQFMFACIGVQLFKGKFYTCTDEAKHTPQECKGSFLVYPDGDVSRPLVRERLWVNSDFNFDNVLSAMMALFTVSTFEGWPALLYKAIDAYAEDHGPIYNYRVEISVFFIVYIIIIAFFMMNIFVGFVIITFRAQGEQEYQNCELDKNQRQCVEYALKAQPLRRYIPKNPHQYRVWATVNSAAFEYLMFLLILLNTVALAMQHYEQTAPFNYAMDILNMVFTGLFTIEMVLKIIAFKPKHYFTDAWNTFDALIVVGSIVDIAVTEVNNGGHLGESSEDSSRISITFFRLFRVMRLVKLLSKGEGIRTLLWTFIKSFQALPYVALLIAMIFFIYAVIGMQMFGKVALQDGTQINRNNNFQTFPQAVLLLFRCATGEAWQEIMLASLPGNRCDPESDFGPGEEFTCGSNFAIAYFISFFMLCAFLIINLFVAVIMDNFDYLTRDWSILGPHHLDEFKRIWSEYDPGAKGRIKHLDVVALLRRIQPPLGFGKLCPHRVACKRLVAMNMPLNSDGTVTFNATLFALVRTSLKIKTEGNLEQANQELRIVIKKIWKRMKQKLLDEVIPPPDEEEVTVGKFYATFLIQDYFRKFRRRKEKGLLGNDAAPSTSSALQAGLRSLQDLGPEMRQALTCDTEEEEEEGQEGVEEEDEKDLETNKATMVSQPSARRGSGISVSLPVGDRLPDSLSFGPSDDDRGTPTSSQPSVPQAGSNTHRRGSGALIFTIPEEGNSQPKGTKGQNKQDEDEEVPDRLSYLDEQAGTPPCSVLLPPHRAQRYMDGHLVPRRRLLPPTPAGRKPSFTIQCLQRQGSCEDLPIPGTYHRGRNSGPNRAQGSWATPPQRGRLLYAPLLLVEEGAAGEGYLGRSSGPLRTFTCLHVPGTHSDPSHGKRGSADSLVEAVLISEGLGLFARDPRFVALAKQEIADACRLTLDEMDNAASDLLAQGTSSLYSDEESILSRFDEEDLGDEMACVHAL
Chain of CaV1.4 T1007Y (Q08289 whole entry partner): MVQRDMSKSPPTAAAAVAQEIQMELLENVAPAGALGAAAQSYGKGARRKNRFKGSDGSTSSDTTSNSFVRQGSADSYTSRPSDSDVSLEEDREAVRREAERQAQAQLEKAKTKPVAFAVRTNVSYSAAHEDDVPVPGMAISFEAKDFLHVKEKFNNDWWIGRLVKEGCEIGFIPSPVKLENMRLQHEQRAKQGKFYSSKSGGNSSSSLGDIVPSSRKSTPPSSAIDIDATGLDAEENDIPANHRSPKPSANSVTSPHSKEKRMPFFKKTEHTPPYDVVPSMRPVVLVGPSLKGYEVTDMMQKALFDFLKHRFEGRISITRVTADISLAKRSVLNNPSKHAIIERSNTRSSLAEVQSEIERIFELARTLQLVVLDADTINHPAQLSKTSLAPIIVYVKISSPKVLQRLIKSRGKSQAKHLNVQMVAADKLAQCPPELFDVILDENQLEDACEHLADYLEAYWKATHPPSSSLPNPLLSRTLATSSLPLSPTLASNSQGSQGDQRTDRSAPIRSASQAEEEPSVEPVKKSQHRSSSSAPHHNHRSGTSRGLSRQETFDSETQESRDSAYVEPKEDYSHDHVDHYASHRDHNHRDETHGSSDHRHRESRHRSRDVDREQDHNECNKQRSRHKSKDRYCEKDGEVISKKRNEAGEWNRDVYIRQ
Chain of CaV1.4 T1007Y (Q7Z3S7 20-991 partner limits assumed): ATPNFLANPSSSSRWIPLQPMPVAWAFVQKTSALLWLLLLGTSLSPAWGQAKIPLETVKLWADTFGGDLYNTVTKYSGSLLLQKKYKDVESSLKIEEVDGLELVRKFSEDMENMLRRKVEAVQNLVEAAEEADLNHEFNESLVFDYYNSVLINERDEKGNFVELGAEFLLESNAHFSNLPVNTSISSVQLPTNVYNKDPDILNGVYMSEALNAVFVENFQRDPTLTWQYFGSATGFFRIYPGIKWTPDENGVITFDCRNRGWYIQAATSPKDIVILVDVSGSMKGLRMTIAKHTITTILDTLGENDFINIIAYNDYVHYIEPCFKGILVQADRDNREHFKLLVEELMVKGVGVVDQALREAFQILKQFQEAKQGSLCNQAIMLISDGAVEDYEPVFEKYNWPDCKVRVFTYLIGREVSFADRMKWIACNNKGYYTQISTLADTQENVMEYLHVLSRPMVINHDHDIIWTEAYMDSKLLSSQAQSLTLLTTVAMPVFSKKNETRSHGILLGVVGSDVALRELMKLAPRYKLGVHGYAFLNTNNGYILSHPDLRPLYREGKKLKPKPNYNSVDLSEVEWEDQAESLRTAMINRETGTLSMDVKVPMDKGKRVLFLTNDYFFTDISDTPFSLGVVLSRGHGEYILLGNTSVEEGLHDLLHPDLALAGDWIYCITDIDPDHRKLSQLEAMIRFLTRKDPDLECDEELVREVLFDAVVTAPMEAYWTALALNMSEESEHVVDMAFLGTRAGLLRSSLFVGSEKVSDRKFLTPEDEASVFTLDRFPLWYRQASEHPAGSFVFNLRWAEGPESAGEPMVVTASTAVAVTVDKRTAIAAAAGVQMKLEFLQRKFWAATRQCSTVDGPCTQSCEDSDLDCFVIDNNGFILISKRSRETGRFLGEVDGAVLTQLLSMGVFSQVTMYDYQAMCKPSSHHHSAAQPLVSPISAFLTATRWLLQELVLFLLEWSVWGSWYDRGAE
Chain of CaV1.4 T1007Y (Q7Z3S7 992-1137 partner limits assumed): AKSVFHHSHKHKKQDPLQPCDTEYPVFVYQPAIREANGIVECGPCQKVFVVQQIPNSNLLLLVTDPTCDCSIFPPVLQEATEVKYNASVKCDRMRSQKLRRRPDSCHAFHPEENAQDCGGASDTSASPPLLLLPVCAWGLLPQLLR

CaV1.4 M1426A = CaV1.4 M1426A (Homo sapiens, UniProt O60840, M1426A); assay: Whole-cell patch-clamp of ICa in HEK293T cells, CaV1.4 M1426A mutant; format: cell-based
CaV1.2 V1063M = CaV1.2 V1063M (Oryctolagus cuniculus, UniProt P15381, V1063M); assay: Whole-cell patch-clamp of ICa in HEK293T cells, CaV1.2 V1063M mutant; format: cell-based, rabbit
CaV1.4 [2] = target: CaV1.4 (Homo sapiens, UniProt O60840); format: cell-based; conditions: for IC50: inhibition of ICa, Hill fit
Chain of CaV1.4 (O60840 whole entry): as the sequence (O60840 whole entry T1007Y) above, with Y1007T counted along it
Chain of CaV1.4 (Q08289 whole entry partner): as the sequence (Q08289 whole entry partner) above
Chain of CaV1.4 (Q7Z3S7 20-991 partner limits assumed): as the sequence (Q7Z3S7 20-991 partner limits assumed) above
Chain of CaV1.4 (Q7Z3S7 992-1137 partner limits assumed): as the sequence (Q7Z3S7 992-1137 partner limits assumed) above

CaV3 channels = conditions: ref Xiang et al., 2011; cited from earlier work
CaV1.4 M1129A = CaV1.4 M1129A (Homo sapiens, UniProt O60840, M1129A); assay: Whole-cell patch-clamp of ICa in HEK293T cells, CaV1.4 M1129A mutant; format: cell-based
CaV1.4 M1004A = CaV1.4 M1004A (Homo sapiens, UniProt O60840, M1004A); assay: Whole-cell patch-clamp of ICa in HEK293T cells, CaV1.4 M1004A mutant; format: cell-based
[3] = system: Cav1.4 ICa in mouse cones; conditions: 5 μM, ref Davison et al., 2022; cited from earlier work
three CaV3 subtypes = conditions: ref Tringham et al., 2012; cited from earlier work
Cav1.2 [4] = conditions: ref Wei et al., 2024; cited from earlier work
Cav1.4 [5] = conditions: ref Koschak et al., 2003; cited from earlier work
[6] = CaV3.2, inhibition of ICa, Hill fit, mean ± SEM
[7] = CaV3.2, drug at 100 nM, mean ± SEM or median
[8] = CaV1.4, drug at 5 µM, Vhold −90 mV

IC50 (CaV3.2; [6]): 0.0237 ± 0.0025 µM
IC50 (CaV3.2; CaV3.2 ICa): ~0.024 µM
IC50 (CaV1.4 T1007Y; CaV1.4 T1007Y): ~20 µM and 20 µM
IC50 (CaV1.4 M1426A): 15 ± 2.9 µM
IC50 (CaV1.4 [2]; CaV1.4 WT): 2.1 ± 0.51 µM
IC50 (CaV1.4 M1129A): 0.45 ± 0.16 µM
IC50 (CaV1.4 M1004A): 310 ± 190 µM
SMILES: CC(C)(C)CCN1C[C@@H]2C(CNC(=O)c3cc(Cl)cc(Cl)c3)[C@@H]2C1 (stereo partly shown) [ML218, ML218 hydrochloride]
IC50 (CaV1.2 [1]): ~37 µM and 37 µM
IC50 (CaV1.2 V1063M): 120 ± 60 µM
IC50 (CaV3 channels): < 0.5 µM

Vrev (CaV3.2; CaV3.2, drug at 100 nM): 42.96 ± 1.86 mV
inhibition of the peak ICa amplitude (CaV3.2; CaV3.2, drug at 100 nM): ~ 40%
Gmax (CaV3.2; CaV3.2, drug at 100 nM, Boltzmann fit of I-V, mean ± SEM or median): 0.55 ± 0.13 nS/pF
Vh (CaV3.2; [7]): -33.47 ± 3.65 mV
k (CaV3.2; [7]): 6.75^† mV
Hill Slope (CaV3.2; CaV3.2, dose-response fit): 0.82 ± 0.10
IC50 (CaV3.2; [6]): 0.26 ± 0.04 µM
IC50 (CaV3.2; CaV3.2 ICa): ~0.265 µM
Gmax (CaV1.4 [2]; [8]): 0.0845 ± 0.0387 nS/pF
Vh (CaV1.4 [2]; [8]): -6.10 ± 1.54 mV
Vrev (CaV1.4 [2]; [8]): 60.73 ± 4.72 mV
k (CaV1.4 [2]; [8]): 8.89 ± 0.50 mV
Hill Slope (CaV1.4 [2]; CaV1.4 WT, dose-response fit): 0.22 ± 0.04
IC50 (CaV1.4 [2]; CaV1.4 WT): 31.5 ± 21 µM
IC50 for Cav1.4 higher than that for Cav3.2 (CaV1.4 [2]; Cav1.4 versus Cav3.2): ~ 100 fold
SMILES: CC(C)(C)NC(=O)CN1CCC(CNC(=O)c2cc(F)cc(Cl)c2)CC1 [Z944]
effect on amplitude of Cav1.4 ICa [3]: increased the amplitude
affinity for CaV3 subtypes higher than for CaV2.2 and CaV1.2 (three CaV3 subtypes): 70-100 times

SMILES: COC(=O)C1=C(C)NC(C)=C(C(=O)OC2CCCN(Cc3ccccc3)C2)C1c1cccc([N+](=O)[O-])c1 (stereo not shown) [benidipine]
higher potency compared to nifedipine (Cav1.2 [4]): 10 fold

inhibition at 1 µM (CaV1.4 T1007Y; HEK-293T, read-out: inhibition of ICa): ~17%
inhibition at 1 µM (CaV1.4 [2]; HEK-293T, read-out: inhibition of ICa amplitude): ~78%
SMILES: COC(=O)C1=C(C)NC(C)=C(C(=O)OC(C)C)C1c1cccc2nonc12 (stereo not shown) [isradipine]
increase in the extent of block on shifting Vhold from −90 mV to −50 mV (Cav1.4 [5]): ~ 80%
